Laboratory results as given in ChEMBL document CHEMBL1132716, “Agonist selectivity of mGluR1 and mGluR2 metabotropic receptors: a different environment but similar recognition of an extended glutamate conformation” (J Med Chem, 1999).
pIC50: −log10 of the molar value. The source made the active and inactive calls. No cut-off for these calls is given here.

What was measured:
[1] = molecular target: Metabotropic glutamate receptor 2 (Rattus norvegicus) (UniProt P31421); test: Ratio between EC50 of compound and glutamate measured against Metabotropic glutamate receptor 2; type: functional
In short: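 mGluR2 (rat, transient in HEK 293 cells with co-expressed Gqi9 chimera) inositol phosphate formation; EC50 from Hill fits of at least eight concentrations over 3 orders of magnitude, reported as ratio to the glutamate EC50 determined under the same conditions.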

[2] = molecular target: T1, Metabotropic glutamate receptor 1 (Rattus norvegicus, UniProt P23385); test: Inhibitory activity against Metabotropic glutamate receptor 1 in the rat LLC-PK1/HEK 293 cells.; type: cell-based, HEK293
In short: (§1)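 Rat mGluR1a transiently expressed in LLC-PK1 or HEK 293 cells; receptor activity read as agonist-induced inositol phosphate formation. At least eight agonist concentrations spanning 3 orders of magnitude gave full dose-response curves, fitted to a Hill equation for maximal effect, EC50 (or IC50) and Hill coefficient.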

[3] = molecular target: Metabotropic glutamate receptor 2 (Rattus norvegicus, UniProt P31421); test: Inhibitory activity against Metabotropic glutamate receptor 2 in the rat HEK 293 cells.; type: cell-based, HEK293
In short: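 Rat mGluR2 transiently expressed in HEK 293 cells, cotransfected with chimeric G-protein Gqi9 so the receptor couples to PLC; activity read as agonist-induced inositol phosphate formation. At least eight concentrations over 3 orders of magnitude gave full dose-response curves, Hill-equation fit giving maximal effect, EC50 (or IC50) and Hill coefficient.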

[4] = molecular target: Metabotropic glutamate receptor 1 (Rattus norvegicus) (UniProt P23385); test: Ratio between EC50 of compound and glutamate measured against metabotropic glutamate receptor 1; type: functional
In short: (§2)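 mGluR1a (rat, transient in LLC-PK1 or HEK 293 cells) inositol phosphate formation; EC50 from Hill fits of at least eight-point curves over 3 log units, expressed as ratio of compound EC50 to glutamate EC50 measured in the same assay.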

[5] = molecular target: T1, Metabotropic glutamate receptor 1; test: Inhibitory activity against Metabotropic glutamate receptor 1 in the rat LLC-PK1/HEK 293 cells; type: cell-based, HEK293; in short: as §1
[6] = molecular target: Metabotropic glutamate receptor 2 (Homo sapiens, UniProt Q14416); test: Inhibitory activity against human Metabotropic glutamate receptor 2
[7] = molecular target: T1, Metabotropic glutamate receptor 1; test: Inhibitory activity against Metabotropic glutamate receptor 1 in the rat LLC-PK1/HEK 293 cells.; No effect; type: cell-based; details: hek293; in short: as §1
[8] = molecular target: Metabotropic glutamate receptor 1 (Rattus norvegicus) (UniProt P23385); test: Ratio between the measured EC50 and the glutamate EC50 measured against Metabotropic glutamate receptor 1; No effect; type: functional; in short: as §2

Metabotropic glutamate receptor 2 (Rattus norvegicus, UniProt P31421), sequence (P31421 whole entry): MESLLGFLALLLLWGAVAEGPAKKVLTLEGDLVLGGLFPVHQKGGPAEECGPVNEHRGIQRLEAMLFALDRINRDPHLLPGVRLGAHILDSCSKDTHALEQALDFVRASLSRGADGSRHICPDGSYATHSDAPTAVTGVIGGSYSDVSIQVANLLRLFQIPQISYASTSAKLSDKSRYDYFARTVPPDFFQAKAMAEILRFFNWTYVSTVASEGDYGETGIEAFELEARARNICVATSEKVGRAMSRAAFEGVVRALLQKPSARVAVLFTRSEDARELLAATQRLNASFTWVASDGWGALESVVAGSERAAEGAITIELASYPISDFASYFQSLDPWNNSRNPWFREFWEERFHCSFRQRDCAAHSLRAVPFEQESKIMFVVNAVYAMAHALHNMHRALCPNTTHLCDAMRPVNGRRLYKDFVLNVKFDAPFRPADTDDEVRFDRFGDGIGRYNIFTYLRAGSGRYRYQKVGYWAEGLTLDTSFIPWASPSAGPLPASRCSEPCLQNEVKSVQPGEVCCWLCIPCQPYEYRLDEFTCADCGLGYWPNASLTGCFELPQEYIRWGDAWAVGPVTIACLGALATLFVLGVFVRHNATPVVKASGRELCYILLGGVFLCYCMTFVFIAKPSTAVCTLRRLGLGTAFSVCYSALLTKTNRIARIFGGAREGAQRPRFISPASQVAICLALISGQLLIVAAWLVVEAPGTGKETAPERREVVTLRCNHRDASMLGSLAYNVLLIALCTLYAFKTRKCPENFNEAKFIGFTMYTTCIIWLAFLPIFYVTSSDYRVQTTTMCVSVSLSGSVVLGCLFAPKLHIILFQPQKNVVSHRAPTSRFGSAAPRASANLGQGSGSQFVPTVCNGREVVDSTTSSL
T1 sequence (P23385 whole entry): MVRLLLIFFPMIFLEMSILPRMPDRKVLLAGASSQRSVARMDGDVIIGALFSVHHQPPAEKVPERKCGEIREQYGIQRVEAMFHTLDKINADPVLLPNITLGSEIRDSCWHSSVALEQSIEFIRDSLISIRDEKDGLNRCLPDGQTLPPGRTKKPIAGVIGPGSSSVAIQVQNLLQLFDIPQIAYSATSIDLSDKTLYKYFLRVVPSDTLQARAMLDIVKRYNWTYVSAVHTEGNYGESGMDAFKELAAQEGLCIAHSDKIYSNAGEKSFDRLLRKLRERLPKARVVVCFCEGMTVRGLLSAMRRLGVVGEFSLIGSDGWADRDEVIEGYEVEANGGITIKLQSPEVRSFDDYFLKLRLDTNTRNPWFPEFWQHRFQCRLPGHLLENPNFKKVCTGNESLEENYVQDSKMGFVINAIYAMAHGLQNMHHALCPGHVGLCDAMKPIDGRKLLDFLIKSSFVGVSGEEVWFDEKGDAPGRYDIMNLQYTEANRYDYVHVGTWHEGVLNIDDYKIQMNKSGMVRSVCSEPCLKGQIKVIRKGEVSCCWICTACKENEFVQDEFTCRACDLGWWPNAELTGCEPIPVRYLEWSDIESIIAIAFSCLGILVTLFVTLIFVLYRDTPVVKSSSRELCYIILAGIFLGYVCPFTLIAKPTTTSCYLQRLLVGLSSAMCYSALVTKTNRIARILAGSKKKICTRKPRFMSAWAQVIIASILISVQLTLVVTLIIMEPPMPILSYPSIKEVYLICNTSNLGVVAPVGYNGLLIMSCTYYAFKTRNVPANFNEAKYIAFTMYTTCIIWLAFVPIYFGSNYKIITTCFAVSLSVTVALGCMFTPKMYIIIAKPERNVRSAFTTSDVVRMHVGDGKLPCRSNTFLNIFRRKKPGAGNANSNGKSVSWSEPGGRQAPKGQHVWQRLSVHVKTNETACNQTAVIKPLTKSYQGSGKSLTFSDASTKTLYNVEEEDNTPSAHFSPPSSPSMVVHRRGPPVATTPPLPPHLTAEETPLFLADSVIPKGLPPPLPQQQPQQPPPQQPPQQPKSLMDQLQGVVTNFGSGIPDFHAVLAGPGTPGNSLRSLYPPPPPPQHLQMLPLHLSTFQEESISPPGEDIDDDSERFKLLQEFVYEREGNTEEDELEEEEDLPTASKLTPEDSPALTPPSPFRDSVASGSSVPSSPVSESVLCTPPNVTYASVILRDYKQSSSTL
Metabotropic glutamate receptor 2 (Rattus norvegicus), sequence (P31421 19-872 limits assumed): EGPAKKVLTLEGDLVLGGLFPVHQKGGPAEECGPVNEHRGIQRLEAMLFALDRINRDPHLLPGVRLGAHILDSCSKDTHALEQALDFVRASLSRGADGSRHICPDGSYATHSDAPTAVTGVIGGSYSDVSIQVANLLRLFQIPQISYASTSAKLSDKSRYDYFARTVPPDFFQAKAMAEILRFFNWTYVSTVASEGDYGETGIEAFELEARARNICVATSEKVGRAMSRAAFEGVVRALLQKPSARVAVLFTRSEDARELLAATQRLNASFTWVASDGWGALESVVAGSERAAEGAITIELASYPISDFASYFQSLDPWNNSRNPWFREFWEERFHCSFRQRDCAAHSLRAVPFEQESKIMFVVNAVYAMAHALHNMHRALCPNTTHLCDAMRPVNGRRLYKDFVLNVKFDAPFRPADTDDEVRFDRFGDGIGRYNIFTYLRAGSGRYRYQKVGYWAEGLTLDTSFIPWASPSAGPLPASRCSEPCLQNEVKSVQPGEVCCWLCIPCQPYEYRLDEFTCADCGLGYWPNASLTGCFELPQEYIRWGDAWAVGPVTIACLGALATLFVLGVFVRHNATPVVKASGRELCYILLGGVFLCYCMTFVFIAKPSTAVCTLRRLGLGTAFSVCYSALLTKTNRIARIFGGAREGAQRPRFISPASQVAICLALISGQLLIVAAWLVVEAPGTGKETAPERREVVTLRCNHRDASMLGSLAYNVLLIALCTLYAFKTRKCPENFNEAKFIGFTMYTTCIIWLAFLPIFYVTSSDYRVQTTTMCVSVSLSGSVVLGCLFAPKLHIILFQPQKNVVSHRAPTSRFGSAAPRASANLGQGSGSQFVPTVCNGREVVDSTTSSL
Metabotropic glutamate receptor 1 (Rattus norvegicus), sequence (P23385 19-1199 limits assumed): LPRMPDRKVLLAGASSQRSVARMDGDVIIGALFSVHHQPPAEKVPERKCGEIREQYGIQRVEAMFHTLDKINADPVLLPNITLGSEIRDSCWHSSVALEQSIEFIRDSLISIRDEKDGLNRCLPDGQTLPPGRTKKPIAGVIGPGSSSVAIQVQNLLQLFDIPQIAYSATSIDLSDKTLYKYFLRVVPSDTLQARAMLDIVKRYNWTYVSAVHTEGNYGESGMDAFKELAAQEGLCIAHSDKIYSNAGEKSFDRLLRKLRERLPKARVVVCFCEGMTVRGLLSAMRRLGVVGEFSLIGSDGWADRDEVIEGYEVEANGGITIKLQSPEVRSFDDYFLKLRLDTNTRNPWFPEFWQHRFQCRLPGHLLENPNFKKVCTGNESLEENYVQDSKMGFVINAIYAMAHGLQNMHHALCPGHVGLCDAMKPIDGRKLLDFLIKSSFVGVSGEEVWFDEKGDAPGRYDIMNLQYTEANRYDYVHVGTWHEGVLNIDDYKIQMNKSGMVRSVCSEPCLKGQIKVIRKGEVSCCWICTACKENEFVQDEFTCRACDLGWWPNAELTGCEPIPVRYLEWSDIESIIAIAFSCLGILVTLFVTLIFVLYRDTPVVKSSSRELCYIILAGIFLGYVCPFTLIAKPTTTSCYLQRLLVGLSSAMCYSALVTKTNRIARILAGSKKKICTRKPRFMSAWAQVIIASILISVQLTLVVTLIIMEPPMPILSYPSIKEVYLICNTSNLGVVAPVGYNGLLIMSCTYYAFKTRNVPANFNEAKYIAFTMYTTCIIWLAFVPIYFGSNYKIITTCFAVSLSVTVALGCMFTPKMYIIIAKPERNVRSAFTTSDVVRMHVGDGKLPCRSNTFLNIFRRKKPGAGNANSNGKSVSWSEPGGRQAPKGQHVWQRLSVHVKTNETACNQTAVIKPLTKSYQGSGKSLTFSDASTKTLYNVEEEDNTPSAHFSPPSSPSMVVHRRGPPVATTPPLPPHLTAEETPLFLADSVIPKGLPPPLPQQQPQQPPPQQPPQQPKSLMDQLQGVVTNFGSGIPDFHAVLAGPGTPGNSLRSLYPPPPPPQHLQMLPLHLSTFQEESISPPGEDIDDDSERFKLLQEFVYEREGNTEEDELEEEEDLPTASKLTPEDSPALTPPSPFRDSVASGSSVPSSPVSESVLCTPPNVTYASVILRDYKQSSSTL
Metabotropic glutamate receptor 2 (Homo sapiens, UniProt Q14416), sequence (Q14416 whole entry): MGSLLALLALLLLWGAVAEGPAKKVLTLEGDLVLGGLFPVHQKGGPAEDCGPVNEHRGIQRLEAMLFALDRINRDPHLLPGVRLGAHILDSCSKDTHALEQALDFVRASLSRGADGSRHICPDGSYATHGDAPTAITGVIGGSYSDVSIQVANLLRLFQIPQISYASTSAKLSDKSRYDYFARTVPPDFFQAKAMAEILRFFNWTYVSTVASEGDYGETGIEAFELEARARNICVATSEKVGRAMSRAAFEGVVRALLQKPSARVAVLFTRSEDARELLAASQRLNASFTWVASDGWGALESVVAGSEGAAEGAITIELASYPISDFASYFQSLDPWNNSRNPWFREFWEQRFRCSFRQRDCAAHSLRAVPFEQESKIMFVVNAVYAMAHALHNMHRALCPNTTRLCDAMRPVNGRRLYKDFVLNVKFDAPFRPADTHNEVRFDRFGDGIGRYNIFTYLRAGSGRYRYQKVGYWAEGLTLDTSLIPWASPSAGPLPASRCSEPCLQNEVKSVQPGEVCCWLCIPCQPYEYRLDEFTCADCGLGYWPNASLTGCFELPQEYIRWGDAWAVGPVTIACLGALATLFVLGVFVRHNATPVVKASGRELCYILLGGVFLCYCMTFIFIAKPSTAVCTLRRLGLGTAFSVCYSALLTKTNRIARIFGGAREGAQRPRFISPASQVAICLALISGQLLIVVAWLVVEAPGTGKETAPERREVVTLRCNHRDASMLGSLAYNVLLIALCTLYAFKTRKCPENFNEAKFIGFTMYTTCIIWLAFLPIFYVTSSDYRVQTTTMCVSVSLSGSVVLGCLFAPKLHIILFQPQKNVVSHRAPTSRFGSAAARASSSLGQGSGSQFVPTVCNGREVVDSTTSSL

Row | Compound | EC50 ratio [1] | EC50 ratio [4] | other results
1 | NC1(C(=O)O)C2CCC1C(C(=O)O)C2 (stereo unspecified) | > 80 | > 80 | pIC50 [2]: < 3.00; pIC50 [3]: < 3.00
2 | N[C@H](C(=O)O)c1ccc(C(=O)O)c(O)c1 | 4 | – | pIC50 [5]: 4.40
3 | C[C@H](C[C@H](N)C(=O)O)C(=O)O | 23 | 4.6 | –
4 | NC1(C(=O)O)CC2CC1C2C(=O)O (stereo in doubt; 13) | 186 | 25 | –
5 | N[C@H](C(=O)O)[C@@H]1C[C@H]1C(=O)O | – | 20 | –
6 | C[C@@H](CC(=O)O)[C@H](N)C(=O)O | 80 | 13 | –
7 | N[C@@H](C[C@H](CCCC(c1ccccc1)c1ccccc1)C(=O)O)C(=O)O | – | – | pIC50 [6]: 6.40; IC50 [7]: Not Active
8 | O=C(O)[C@H]1C[C@H](C(=O)O)N1 | > 80 | 15 | –
9 | NC1(C(=O)O)CC2CC1C2C(=O)O (stereo in doubt; 12) | 1.1 | 0.32 | –
10 | N[C@@H](C[C@H](CC(c1ccccc1)c1ccccc1)C(=O)O)C(=O)O | – | – | pIC50 [6]: 5.52; IC50 [7]: Not Active
11 | CC(N)(CCC(=O)O)C(=O)O (racemic) | > 80 | – | –
12 | C=C(CC(N)C(=O)O)C(=O)O (racemic) | 0.4 | 1.1 | –
13 | C[C@H](CC(=O)O)[C@H](N)C(=O)O | 12 | 23 | –
14 | N[C@H](C(=O)O)c1cc(O)no1 | 25 | 0.91 | –
15 | NC1(C(=O)O)CC2CCC1C2C(=O)O (stereo in doubt; 10) | > 80 | > 80 | –
16 | N[C@H](C(=O)O)C12CC(C(=O)O)(C1)C2 | > 60 | – | pIC50 [2]: 4.60; pIC50 [3]: < 3.52
17 | N[C@H](C(=O)O)c1cc(O)cc(O)c1 | – | 0.53 | –
18 | N[C@H](C(=O)O)c1cccc(O)c1 | > 80 | 7.8 | –
19 | N[C@H](C(=O)O)C1[C@@H](C(=O)O)[C@@H]1C(=O)O (stereo partly specified) | 0.03 | – | pIC50 [2]: 3.41
20 | NC1(C(=O)O)CC2CCC1C2C(=O)O (stereo in doubt; 8) [listing 1 of 2 here] | – | – | pIC50 [2]: 3.52

Row | Compound | EC50 ratio [1] | EC50 ratio [4] | other results
21 | N[C@@H](Cn1oc(=O)[nH]c1=O)C(=O)O | > 90 | 0.02 | –
22 | N[C@]1(C(=O)O)C[C@H](C(=O)O)[C@H](C(=O)O)C1 | – | – | EC50 ratio [8]: inactive; pIC50 [2]: 3.94; pIC50 [3]: 4.06
23 | N[C@@H](CCC(=O)O)C(=O)O | 1 | 1 | –
24 | C=C(C[C@H](N)C(=O)O)C(=O)O | – | 0.7 | –
25 | N[C@H](C(=O)O)[C@H]1C[C@@H]1C(=O)O | 0.04 | 5 | –
26 | N[C@@]1(C(=O)O)CN[C@@H](C(=O)O)C1 | 0.4 | > 80 | –
27 | N[C@]1(C(=O)O)CC[C@H](C(=O)O)C1 | 10 | 10 | –
28 | C=C(C[C@@H](N)C(=O)O)C(=O)O | – | 14 | –
29 | NC1(C(=O)O)CC2CC1C2C(=O)O (stereo in doubt; 14) | 131 | 47 | –
30 | N[C@@]1(C(=O)O)CC[C@@H](C(=O)O)C1 | 1.6 | 0.75 | –
31 | N[C@@]1(C(=O)O)CC[C@H](C(=O)O)C1 | 1.2 | > 25 | –
32 | N[C@@H](CC(C(=O)O)C(=O)O)C(=O)O | – | – | EC50 ratio [8]: inactive; pIC50 [3]: 3.99; IC50 [7]: Not Active
33 | NC1(C(=O)O)CC2CCC1C2C(=O)O (stereo in doubt; 8) [listing 2 of 2 here] | > 80 | – | –
34 | C[C@@](N)(C(=O)O)[C@H]1C[C@@H]1C(=O)O | – | – | EC50 ratio [8]: inactive; pIC50 [3]: 4.11
35 | C[C@@H](C[C@H](N)C(=O)O)C(=O)O | 0.3 | 0.5 | –
36 | C[C@](N)(CCC(=O)O)C(=O)O | – | > 80 | –
37 | CC(CC(N)C(=O)O)C(=O)O (racemic) | 0.53 | 0.65 | –
38 | C[C@H](C[C@@H](N)C(=O)O)C(=O)O | 1.1 | 4.9 | –
39 | C[C@@](N)(CCC(=O)O)C(=O)O | – | > 80 | –
40 | N[C@@]1(C(=O)O)CC[C@H]2[C@H](C(=O)O)[C@H]21 | 0.004 | – | pIC50 [2]: 3.34
